M1 ag parental: counter-screen for M1 agonists: effect in parental CHO-K1 cells. Fluo-8 calcium fluorescence; scaled to maximal ATP response, vehicle zero. activation, % at 3 µM. 360,000 compounds, 0.48% hits; in the data active = activation above about 15%;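 note: untransfected CHO-K1 host cells lacking M1 receptor as counterscreen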
CHO-K1 Ca antag: counter-screen for M1 antagonists: effect in parental CHO-K1 cells; AID 602250; 360,000 compounds, 0.6% hits; inhibition, % at 3 µM; ATP-induced calcium, Fluo-8 fluorescence;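 active = inhibition above a per-plate cutoff, the plate's mean sample inhibition plus 3 SD, cut at about 24% in these data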
OX1R antag-1: human HCRTR1 antagonism. O43613. CHO/OX1R cells, Fluo-8 calcium fluorescence, orexin A. inhibition, % at 5 µM. 330,000 compounds, 0.43% hits;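 active = inhibition above its plate's threshold, mean inhibition of all tested compounds on the plate plus 3 SD, cut at about 37% in these data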
Target sequence (O43613 whole entry, looked up): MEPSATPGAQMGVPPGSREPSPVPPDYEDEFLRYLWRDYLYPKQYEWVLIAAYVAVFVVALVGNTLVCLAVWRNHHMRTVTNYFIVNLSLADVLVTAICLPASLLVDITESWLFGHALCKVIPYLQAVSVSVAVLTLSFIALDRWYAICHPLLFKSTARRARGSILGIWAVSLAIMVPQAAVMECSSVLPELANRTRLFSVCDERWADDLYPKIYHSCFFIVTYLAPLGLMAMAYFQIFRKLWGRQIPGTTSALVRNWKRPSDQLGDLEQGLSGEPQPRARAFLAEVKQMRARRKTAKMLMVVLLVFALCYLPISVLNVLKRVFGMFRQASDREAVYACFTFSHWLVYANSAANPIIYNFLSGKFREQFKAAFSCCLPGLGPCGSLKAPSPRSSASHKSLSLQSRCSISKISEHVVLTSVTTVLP
OX1R antag-2: blocks the human orexin 1 receptor. OX1R-expressing cells, FRET antagonist read-out. O43613. 330,000 compounds, 1.8% hits. AID 485270. inhibition, % at 6.6 µM; in the data active = inhibition mostly above about 38%, no sharp cut-off; inactive = mostly below about 40%
CHO parental Ca: counter-screen: ATP calcium response change in parental CHO cells | inhibition, % at 5.6 µM | 330,000 compounds, 0.63% hits | parental CHO-K1, ATP-induced calcium, Fluo-8 fluorescence;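 active = inhibition above that plate's mean sample inhibition plus 3 SD, cut at about 26% in these data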
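Test system: parental CHO cells; detection: calcium-sensitive Fluo-8 fluorescence; evaluation: percent inhibition of calcium signal; also added: ATP as calcium-mobilizing challenge; repeats: one well per compound; control set: ATP-challenged DMSO wells low, unchallenged DMSO wells high; compound: single nominal dose of 5.6 µM per compound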
M1 PAM parental: M1 PAM counterscreen hit in parental CHO-K1 cells; ATP EC20, Fluo-8 calcium fluorescence; 0% at ATP EC20, 100% at ATP max; activation, % at 3 µM; 360,000 compounds, 0.02% hits; AID 602247;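 active = activation above the run cutoff, the mean activation of all test compounds plus 3 SD, cut at about 40% in these data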;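 note: peak over basal fluorescence ratio in a 140 s read after ATP addition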
Of the large screens only hits and unclear results are named; the others gave an inactive call. Shown are actives, neighbours in structure and some others; about 2.9% of the full set was active somewhere.

N=c1c(S(=O)(=O)c2ccccc2)cc2c(=O)n3ccccc3nc2n1CCCN1CCOCC1	OX1R antag-2 46
COc1ccc(Cl)cc1NC(=O)CN(c1ccccc1)S(=O)(=O)N(C)C	OX1R antag-2 53
CCOCC(=O)Nc1ccc2c(c1)N(S(=O)(=O)c1cccs1)CCC2	none
CC(=O)c1ccc2c(c1)N(Cc1ccc3ccccc3c1)C(=O)C(C)S2 (stereo not drawn)	none (no result: OX1R antag-1, OX1R antag-2, CHO parental Ca)
COC(=O)Nc1ccc(S(=O)(=O)N2CCC(Cc3ccccc3)CC2)cc1	CHO parental Ca 45
CC(C)Cc1ccc(C(C)C(=O)Nc2cccnc2)cc1 (stereo not drawn)	M1 ag parental 15.6, OX1R antag-1 90.4, CHO parental Ca 68.9
CC(=O)c1cccc(N(C(=O)CS(=O)CC(=O)Nc2ccc(F)cc2)C(C(=O)NC2CCCCC2)c2ccc(C)o2)c1 (stereo not drawn)	none
COCCNC(=O)C(=O)Nc1cc2c3c(c1)CCC(=O)N3CCC2	none
CCc1nnc(N/N=C\c2ccc(OC(C)=O)c(OC)c2)n1N	OX1R antag-2 44.3
Cc1ccnc(NC(=O)c2cc3ccccc3o2)c1	OX1R antag-2 53
Cc1ccccc1CN1CCN(CC(=O)NCCCN2CCN(c3ccc(F)cc3)CC2)C1=O	CHO-K1 Ca antag 29
Cc1ccccc1OCCC(=O)Nc1cc(S(=O)(=O)N2CCCCC2)ccc1N1CCN(C)CC1	M1 ag parental 51.2 (no result: OX1R antag-1, OX1R antag-2, CHO parental Ca)
C#CCOc1ccc(/C=C2/C(=O)N(c3cccc(C(=O)O)c3)N=C2C)cc1OC	CHO-K1 Ca antag 26
O=C(O)CN1C(=O)c2cccc(Oc3ccc(Cl)cc3)c2C1=O	CHO-K1 Ca antag 30
CCCN(CCC)Cc1c(C(=O)N/N=C/CCc2ccccc2)nnn1-c1nonc1N	none
O=C1NC(=S)SC1=Cc1ccccc1Cl	none (no result: OX1R antag-1, OX1R antag-2, CHO parental Ca)
COc1ccc2c(c1)C(C)=CC(C)(C)N2S(=O)(=O)c1ccc(C)cc1	none
CC(CCc1ccccc1)N1CCN(C)CC1 (stereo not drawn)	none
CSc1n[nH]c(=O)n1C1CCCCC1	M1 ag parental 17.7
CCc1cccc(C)c1NC(=O)COC(=O)Cn1c(C)csc1=O	none
CN(C)S(=O)(=O)c1ccc(NC(=O)N2CCN(c3cccc(C(F)(F)F)c3)CC2)cc1	OX1R antag-1 48, CHO parental Ca 39
COc1ccc(-c2c3c(cc4ncn(Cc5ccccc5)c24)COC3=O)cc1	none
CC(C)(C)OC(=O)C[C@H]1C/C=C\C[C@H](CC(=O)N[C@H](CO)Cc2ccccc2)C(=O)N2CCC[C@H]2COC1=O	none
O=C(Nc1ccc([N+](=O)[O-])cc1)Nc1ccc(Cl)cc1F	OX1R antag-1 47.5, CHO parental Ca 42.9
O=C(NCCn1cc(SCc2ccccc2F)c2ccccc21)c1c(F)cccc1F	CHO parental Ca 80
O=C(NCCCN1CCCCC1)C1CCN(S(=O)(=O)N2CCC3(CC2)OCCO3)CC1	none
Cc1noc(C)c1C(=O)N(CC(=O)Nc1ccc(Cl)c(C(F)(F)F)c1)Cc1ccco1	none
COc1cccc(CNC(=O)CN2C(=O)CSc3ccc(S(=O)(=O)N4CCOCC4)cc32)c1	OX1R antag-2 37
O=C(/C=C/c1cccc([N+](=O)[O-])c1)NCc1cccnc1	OX1R antag-2 72
CC1=CC(=O)C(C(C)C)=CC1=NC(=O)c1ccc(C)cc1	none
Cc1ccc(C(=O)NC(C)c2nc3ccccc3n2CC(=O)Nc2c(C)cc(C)cc2C)cc1 (stereo not drawn)	none (no result: M1 ag parental, CHO-K1 Ca antag, M1 PAM parental)
CCCNC(=O)Cn1c(=O)/c(=C\c2ccc(-c3ccc([N+](=O)[O-])cc3)o2)s/c1=C\C(=O)C(C)(C)C	M1 ag parental 22.6, OX1R antag-1 74.8, CHO parental Ca 59.0
O=C(Cn1nc(C(=O)O)c2ccccc2c1=O)Nc1cccc(S(=O)(=O)N2CCCCC2)c1	OX1R antag-1 60
CN(C(=O)c1cc2c(cc1Br)OCO2)c1cccc2ccccc12	none (no result: OX1R antag-1, OX1R antag-2, CHO parental Ca)
Cc1cc(C(=O)Cn2nc(C(=O)O)c3ccccc3c2=O)c(C)n1CCc1ccc(Cl)cc1	OX1R antag-2 49
Oc1ccccc1N=N/C(=N/Nc1ccccc1O)c1ccccc1	none
Cn1ncc(N=Cc2c(O)ccc3ccccc23)c1C(=O)Nc1cccc(Cl)c1	none
CN(CC(=O)Nc1cccc(F)c1)C(=O)c1ccccc1CCc1ccccc1	none

Screening results: PubChem, The Scripps Research Institute Molecular Screening Center
